Where “and” joins values, the source holds several entries; their conditions need not be identical. Equal entries are not always repeated.
Tests used:
Rattus norvegicus [1] = organism: Rattus norvegicus; assay: Tested for inhibition of pergolide-induced rotation in 6-OH-DA-lesioned rats after 2 hr; assay type: functional
Summary of the method: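 Unilateral 6-OHDA-lesioned rats were given test drug sc 2 h before pergolide (0.05 µmol/kg, sc), which induces contralateral circling. Each dose's effect was expressed as percent of the mean of control sessions held 1 week before and 1 week after the test session in the same rat. At least four rats per dose; ED50 by log-probit analysis.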

[2] = target: T1, Adrenergic receptor alpha-1 (Rattus norvegicus, UniProt P15823+P23944+P43140); assay: Displacement of [3H]prazosin from alpha-1 adrenoceptors in whole rat brain membranes; assay type: cell membranes
T1 sequence (P15823 whole entry): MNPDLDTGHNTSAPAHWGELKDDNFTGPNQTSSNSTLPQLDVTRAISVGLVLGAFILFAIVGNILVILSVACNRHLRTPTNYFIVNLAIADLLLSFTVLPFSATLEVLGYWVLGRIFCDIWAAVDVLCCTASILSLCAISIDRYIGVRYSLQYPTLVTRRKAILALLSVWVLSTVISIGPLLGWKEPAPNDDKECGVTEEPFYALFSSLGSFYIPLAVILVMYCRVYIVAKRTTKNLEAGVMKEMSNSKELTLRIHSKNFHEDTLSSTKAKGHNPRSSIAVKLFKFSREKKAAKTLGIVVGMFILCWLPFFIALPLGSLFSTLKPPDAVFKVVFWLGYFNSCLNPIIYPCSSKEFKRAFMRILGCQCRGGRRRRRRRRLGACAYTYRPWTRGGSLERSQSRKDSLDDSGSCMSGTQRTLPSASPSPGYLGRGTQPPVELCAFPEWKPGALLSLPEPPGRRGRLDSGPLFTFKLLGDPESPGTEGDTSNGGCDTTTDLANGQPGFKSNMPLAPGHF
T1 sequence (P23944 whole entry): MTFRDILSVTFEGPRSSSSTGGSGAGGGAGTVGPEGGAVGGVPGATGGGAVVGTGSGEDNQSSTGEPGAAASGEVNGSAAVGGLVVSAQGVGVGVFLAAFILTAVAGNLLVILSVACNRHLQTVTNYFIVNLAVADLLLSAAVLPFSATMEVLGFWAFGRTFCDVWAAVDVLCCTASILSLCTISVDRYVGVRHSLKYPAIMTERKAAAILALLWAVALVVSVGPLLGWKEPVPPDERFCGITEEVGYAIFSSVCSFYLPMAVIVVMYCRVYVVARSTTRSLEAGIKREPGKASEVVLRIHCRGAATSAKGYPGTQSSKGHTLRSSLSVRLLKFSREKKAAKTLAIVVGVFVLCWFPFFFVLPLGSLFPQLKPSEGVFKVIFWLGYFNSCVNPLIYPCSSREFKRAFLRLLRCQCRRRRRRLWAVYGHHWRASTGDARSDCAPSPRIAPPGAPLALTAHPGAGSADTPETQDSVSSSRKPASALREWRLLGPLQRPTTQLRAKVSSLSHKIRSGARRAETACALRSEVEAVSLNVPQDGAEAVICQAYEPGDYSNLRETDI
T1 sequence (P43140 whole entry): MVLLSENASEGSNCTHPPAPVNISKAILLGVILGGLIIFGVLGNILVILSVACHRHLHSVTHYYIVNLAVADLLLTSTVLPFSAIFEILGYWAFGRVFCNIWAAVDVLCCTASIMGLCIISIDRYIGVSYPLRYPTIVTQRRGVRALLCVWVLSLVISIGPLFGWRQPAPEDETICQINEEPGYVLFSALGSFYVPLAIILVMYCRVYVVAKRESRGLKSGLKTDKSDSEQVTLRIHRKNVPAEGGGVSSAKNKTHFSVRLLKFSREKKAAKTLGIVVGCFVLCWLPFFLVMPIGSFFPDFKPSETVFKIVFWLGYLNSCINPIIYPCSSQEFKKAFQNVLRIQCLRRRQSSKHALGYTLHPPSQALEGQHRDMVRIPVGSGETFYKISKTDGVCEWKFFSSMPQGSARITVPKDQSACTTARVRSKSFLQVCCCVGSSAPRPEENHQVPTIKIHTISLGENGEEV
Summary of the method: (§1)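 Radioligand displacement from rat brain membranes: 3H-ketanserin on cortical membranes (5-HT2), 3H-prazosin on whole brain membranes (alpha1), 3H-spiperone on striatal membranes (D2). Two full concentration-effect curves per compound, each with five test drug concentrations in triplicate spanning three decades. IC50 estimated from curves on a log-concentration scale. Outliers beyond 3 times the sd-ratio were discarded after extra determinations.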

[3] = target: Serotonin 2 (5-HT2) receptor (Rattus norvegicus, UniProt P30994+P08909+P14842); assay: Displacement of [3H]ketanserin from 5-hydroxytryptamine 2 receptor in rat cortical membranes; assay type: cell membranes, Membrane; summary of the method: as §1
Rattus norvegicus [4] = organism: Rattus norvegicus; assay: Inhibition of quipazine-induced head twitches in rats after 2 hrs of pretreatment; assay type: functional
Summary of the method: (§2)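 Test drug was given sc or po to rats 2 or 24 h before quipazine (15 µmol/kg, sc). Head twitches were counted 30-40 min after quipazine, at least four animals per dose. Counts were expressed as percent of a quipazine-only control group.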

D(2) dopamine receptor = D(2) dopamine receptor (Rattus norvegicus, UniProt P61169); assay: Displacement of [3H]spiperone from dopamine D2 receptors in rat striatal membranes; assay type: cell membranes, Membrane; summary of the method: as §1
Chain of D(2) dopamine receptor (P61169 whole entry): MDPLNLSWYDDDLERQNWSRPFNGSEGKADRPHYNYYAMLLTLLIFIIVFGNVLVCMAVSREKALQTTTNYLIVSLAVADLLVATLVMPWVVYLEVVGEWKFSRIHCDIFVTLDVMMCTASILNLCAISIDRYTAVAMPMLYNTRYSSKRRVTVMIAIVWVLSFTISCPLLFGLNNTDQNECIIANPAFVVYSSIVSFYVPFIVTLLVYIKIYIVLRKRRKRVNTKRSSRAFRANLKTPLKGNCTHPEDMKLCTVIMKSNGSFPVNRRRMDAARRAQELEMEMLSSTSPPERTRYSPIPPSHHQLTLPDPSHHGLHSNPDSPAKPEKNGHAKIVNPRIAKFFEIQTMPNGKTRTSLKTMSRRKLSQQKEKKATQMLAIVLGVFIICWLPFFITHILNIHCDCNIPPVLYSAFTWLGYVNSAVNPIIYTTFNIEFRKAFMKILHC

Rattus norvegicus [5] = organism: Rattus norvegicus; assay: Tested for inhibition of norepinephrine uptake in rat brain membranes; assay type: functional, Membrane
Rattus norvegicus [6] = organism: Rattus norvegicus; assay: Tested for inhibition of dopamine uptake in rat brain membranes; assay type: functional, Membrane
Rattus norvegicus [7] = organism: Rattus norvegicus; assay: Tested for inhibition of quipazine-induced head twitches in rats after 24 hours of pretreatment; assay type: functional; summary of the method: as §2
Rattus norvegicus [8] = organism: Rattus norvegicus; assay: Tested for inhibition of quipazine-induced head twitches after 24 hours of pretreatment; assay type: functional; summary of the method: as §2
Rattus norvegicus [9] = organism: Rattus norvegicus; assay: Tested for inhibition of quipazine-induced head twitches in rats after 2 hours of pretreatment; assay type: functional; summary of the method: as §2
[10] = Rattus norvegicus, read-out: ED50

Row | SMILES | ED50 (Rattus norvegicus [1]) [µmol/kg] | IC50 [2] [nM] | IC50 [3] [nM] | ED50 (Rattus norvegicus [4]) | IC50 (D(2) dopamine receptor) [nM] | IC50 (Rattus norvegicus [5]) [nM] | IC50 (Rattus norvegicus [6]) [nM] | ED50 (Rattus norvegicus [4]; [10]) [µmol/kg] | ED50 (Rattus norvegicus [7]) [µmol/kg] | ED50 (Rattus norvegicus [8]) [µmol/kg] | ED50 (Rattus norvegicus [9]) [µmol/kg]
1 | O=C(O)/C=C\C(=O)O.O=C(O)/C=C\C(=O)O.O=C1NCCCN1CCN1CCN(C2CC(c3ccc(F)cc3)c3cc(F)ccc32)CC1 (single isomer, unassigned; (+)) | > 15 | 41 | 1.1 | 0.029 µM/kg and 0.07 µM/kg | 280 | – | – | – | – | – | –
2 | CC(C)N1CCN(CCN2CCN(C3CC(c4ccc(F)cc4)c4cc(Cl)ccc43)CC2)C1=O.O=C(O)/C=C\C(=O)O.O=C(O)/C=C\C(=O)O (single isomer, unassigned; (-)) | > 14 | 210 | 1.1 | – | 200 | 2900 | 1900 | – | – | – | –
3 | CC(C)N1CCN(CCN2CCN(C3CC(c4ccc(F)cc4)c4cc(Cl)ccc43)CC2)C1=O.O=C(O)/C=C\C(=O)O.O=C(O)/C=C\C(=O)O (stereo in doubt; (+)-20) | – | 340 | 75 | >7 µM/kg | 1300 | 50 | 70 | – | – | – | –
4 | O=C(O)/C=C\C(=O)O.O=C(O)/C=C\C(=O)O.O=C1NCCCN1CCN1CCN(C2CC(c3ccc(F)cc3)c3cc(Cl)ccc32)CC1 (single isomer, unassigned; (-)) | > 15 | 62 | 1.3 | – | 94 | – | – | 0.11 | 0.072 | – | –
5 | Cl.Cl.Fc1ccc(C2CC(N3CCN(CCN4CCCNC4=S)CC3)c3ccc(F)cc32)cc1 (single isomer, unassigned; (+)) | > 37 | 43 | 0.95 | – | 140 | – | – | 0.017 | – | 0.011 | –
6 | Fc1ccc(C2CC(N3CCN(CCN4CCCN=C4S)CC3)c3ccc(F)cc32)cc1.O=C(O)/C=C\C(=O)O.O=C(O)/C=C\C(=O)O (stereo unspecified) | – | 110 | 1.7 | – | 220 | – | – | 0.039 | – | – | –
7 | O=C1NCCN1CCN1CCN([C@@H]2C[C@@H](c3ccc(F)cc3)c3ccccc32)CC1 [IRINDALONE] | 7.4 | 2.6 | – | – | – | – | – | 0.58 | – | 0.75 | –
8 | O=C(O)/C=C\C(=O)O.O=C(O)/C=C\C(=O)O.Oc1nc2ccccc2n1CCN1CCN(C2CC(c3ccc(F)cc3)c3cc(Cl)ccc32)CC1 (stereo unspecified) | – | 66 | 5.6 | – | 110 | – | – | 0.21 | – | – | –
9 | Cc1ccc2c(c1)C(c1ccc(F)cc1)CC2N1CCN(CCO)CC1.O=C(O)/C=C\C(=O)O.O=C(O)/C=C\C(=O)O (stereo unspecified) | – | 270 | 12 | – | 1100 | – | – | > 2.1 | – | – | –
10 | Fc1ccc(C2CC(N3CCN(CCN4CCNC4=S)CC3)c3ccc(Cl)cc32)cc1.O=C(O)/C=C\C(=O)O (stereo unspecified) | > 14 | 52 | 1.5 | – | – | – | – | – | 1.4 | – | 0.077
11 | O=C(O)/C=C\C(=O)O.O=C(O)/C=C\C(=O)O.O=C1NCCN1CCCN1CCN(C2CC(c3ccc(F)cc3)c3cc(Cl)ccc32)CC1 (stereo unspecified) | – | 73 | 10 | – | 160 | – | – | 0.91 | – | – | –
12 | Fc1ccc(C2CC(N3CCN(CCN4CCN=C4S)CC3)c3ccc(F)cc32)cc1.O=C(O)/C=C\C(=O)O.O=C(O)/C=C\C(=O)O (stereo unspecified) | > 15 | 110 | 1.5 | – | 230 | – | – | 0.12 | – | 0.62 | –
13 | Cc1nc2sccn2c(=O)c1CCN1CCC(=C(c2ccc(F)cc2)c2ccc(F)cc2)CC1 [RITANSERIN] | > 21 | – | – | – | – | – | – | – | – | – | –
14 | Cl.Cl.Fc1ccc(C2CC(N3CCN(CCN4CCCNC4=S)CC3)c3ccc(Cl)cc32)cc1 (stereo in doubt; (-)-39) | > 18 | 67 | 0.75 | – | 33 | – | – | 0.041 | – | 0.021 | –
15 | Cl.Cl.O=C1OCCN1CCN1CCN(C2CC(c3ccc(F)cc3)c3cc(Cl)ccc32)CC1 (stereo unspecified) | – | 140 | 23 | – | 550 | – | – | 2 | – | – | –
16 | OCCN1CCN(C2CC(c3ccc(F)cc3)c3ccc(Cl)cc32)CC1 (stereo unspecified) | – | 26 | 2.6 | – | 20 | – | – | 0.039 | – | – | –
17 | Cl.Cl.O=C1CCCN1CCN1CCN(C2CC(c3ccc(F)cc3)c3cc(Cl)ccc32)CC1 (stereo unspecified) | – | 370 | 10 | – | 500 | – | – | 2.7 | – | – | –
18 | Cc1ccc2c(c1)C(c1ccc(F)cc1)CC2N1CCN(CCN2CCN(C(C)C)C2=O)CC1.O=C(O)/C=C\C(=O)O.O=C(O)/C=C\C(=O)O (stereo unspecified) | – | 120 | 3 | – | 450 | – | – | 0.2 | – | – | –
19 | OCCN1CCN(C2CC(c3ccc(F)cc3)c3cc(F)ccc32)CC1 (stereo unspecified) | – | 150 | 21 | 0.35 µM/kg | 1100 | – | – | – | – | – | –
20 | OCCN1CCN(C2CC(c3ccc(F)cc3)c3c(Cl)cccc32)CC1 (stereo unspecified) | – | 30 | 40 | – | 220 | – | – | 0.82 | – | – | –
